Assay results from ChEMBL document CHEMBL1140243, “Synthesis and SAR of 2,3-diarylpyrrole inhibitors of parasite cGMP-dependent protein kinase as novel anticoccidial agents” (Bioorg Med Chem Lett, 2005).

test system: Eimeria tenella; assay: Anticoccidial activity (percent reduction in oocyst production) against Eimeria tenella in white leghorn chickens at 100 ppm; format: functional; design: scale not given: the % may be the effect or the level left
Procedure, shortened: (§1)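 White Leghorn chicks were acclimated, then at 3 days old sorted by weight and randomized to medicated or control diets. There were one or two replicates of two birds per treatment. After 24 h of premedication, one bird per replicate got E. acervulina and the other E. tenella, both drug-sensitive laboratory strains. Inocula were sporulated oocysts in tap water, 0.25 mL per bird, giving low-to-moderate infection.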

| Structure (SMILES) | Activity |
| --- | --- |
| CN1CCC(c2cc(-c3ccncc3)c(-c3ccc(F)cc3)o2)CC1 | <50% |
| Cc1cc(-c2cc(C3CCN(C)CC3)[nH]c2-c2ccc(F)cc2)ccn1 | <50% |
| CN1CCC(c2cc(-c3ccncc3)c(-c3ccc(OC(F)(F)F)cc3)[nH]2)CC1 | >=80% |
| CN1CCC(c2cc(-c3ccncc3)c(-c3cccc(F)c3)[nH]2)CC1 | <50% |
| CN1CCC(c2cc(-c3ccncc3)c(-c3ccc(S(C)(=O)=O)cc3)[nH]2)CC1 | >=80% |
| CN1CCC(c2cc(-c3ccncc3)c(-c3ccc(F)cc3)[nH]2)CC1 | >=80% |
| CN1CCC(c2cc(-c3ccncc3)c(-c3ccc(C(F)(F)F)cc3)[nH]2)CC1 | <50% |
| CN1CCC(c2cc(-c3ccncc3)c(-c3ccoc3)[nH]2)CC1 | <50% |
| CC(=O)CN1CCC(c2cc(-c3ccncc3)c(-c3ccc(F)cc3)[nH]2)CC1 | <50% |
| CN1CCC(c2cc(-c3ccncc3)c(-c3ccc(O)cc3)[nH]2)CC1 | <50% |
| NC1(CN2CCC(c3cc(-c4ccncc4)c(-c4ccc(F)cc4)[nH]3)CC2)CC1 | <50% |
| CN1CCC(c2cc(-c3ccncc3)c(-c3ccc(Cl)cc3)[nH]2)CC1 | <50% |
| CN1CCC(c2cc(-c3ccc(F)cc3)c(-c3ccc(F)cc3)[nH]2)CC1 | <50% |
| CN1CCC(c2cc(-c3ccncc3)c(-c3nccs3)[nH]2)CC1 | <50% |
| CN1CCC(c2nc(-c3ccc(F)cc3)c(-c3ccncc3)[nH]2)CC1 | >=80% |
| OC1(CN2CCC(c3cc(-c4ccncc4)c(-c4ccc(F)cc4)[nH]3)CC2)CC1 | >=80% |
| CC(N)CN1CCC(c2cc(-c3ccncc3)c(-c3ccc(F)cc3)[nH]2)CC1 (stereo not drawn) | >=80% |
| NCCN1CCC(c2cc(-c3ccncc3)c(-c3ccc(F)cc3)[nH]2)CC1 | <50% |

target: cGMP-dependent protein kinase (Eimeria tenella, UniProt Q8MMZ8); assay: In vitro inhibition of Eimeria tenella cGMP-dependent protein kinase
Sequence (Q8MMZ8 whole entry): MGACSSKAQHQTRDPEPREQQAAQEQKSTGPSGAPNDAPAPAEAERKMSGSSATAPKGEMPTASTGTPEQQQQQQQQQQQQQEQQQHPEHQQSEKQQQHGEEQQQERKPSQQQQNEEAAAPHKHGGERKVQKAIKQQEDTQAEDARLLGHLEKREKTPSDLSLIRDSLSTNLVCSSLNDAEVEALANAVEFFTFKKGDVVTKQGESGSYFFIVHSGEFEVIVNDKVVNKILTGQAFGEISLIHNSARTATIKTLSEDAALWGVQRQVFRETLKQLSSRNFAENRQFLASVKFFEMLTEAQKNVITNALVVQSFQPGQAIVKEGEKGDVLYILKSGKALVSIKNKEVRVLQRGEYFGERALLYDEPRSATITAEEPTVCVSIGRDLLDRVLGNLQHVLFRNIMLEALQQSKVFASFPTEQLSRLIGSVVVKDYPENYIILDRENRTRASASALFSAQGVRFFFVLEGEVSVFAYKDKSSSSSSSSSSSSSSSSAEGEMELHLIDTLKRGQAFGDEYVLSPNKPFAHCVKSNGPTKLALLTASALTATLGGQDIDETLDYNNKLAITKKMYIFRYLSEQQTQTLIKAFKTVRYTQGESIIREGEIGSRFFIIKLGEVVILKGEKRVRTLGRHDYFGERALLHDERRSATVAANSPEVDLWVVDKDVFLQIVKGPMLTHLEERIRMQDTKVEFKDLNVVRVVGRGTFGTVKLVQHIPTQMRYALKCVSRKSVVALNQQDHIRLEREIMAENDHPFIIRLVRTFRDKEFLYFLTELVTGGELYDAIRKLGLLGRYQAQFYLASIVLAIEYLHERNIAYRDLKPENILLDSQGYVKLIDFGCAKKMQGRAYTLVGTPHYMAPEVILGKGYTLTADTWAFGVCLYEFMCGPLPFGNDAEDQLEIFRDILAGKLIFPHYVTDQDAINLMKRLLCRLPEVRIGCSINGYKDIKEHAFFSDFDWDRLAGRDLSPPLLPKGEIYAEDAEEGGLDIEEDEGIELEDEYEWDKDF

| Structure (SMILES) | IC50 [nM] |
| --- | --- |
| CN1CCC(c2cc(-c3ccncc3)c(-c3ccccc3)[nH]2)CC1 | 3.1 |
| OCCCN1CCC(c2cc(-c3ccncc3)c(-c3ccc(F)cc3)[nH]2)CC1 | 0.53 |
| CN1CCC(c2cc(-c3ccncc3)c(-c3ccc(F)cc3)o2)CC1 | 2.1 |
| CN1CCC(c2[nH]c(-c3ccc(F)cc3)c(-c3ccncc3)c2Cl)CC1 | 1.02 |
| CN1CCC(c2cc(-c3ccncc3)c(-c3ccc(OC(F)(F)F)cc3)[nH]2)CC1 | 46 |
| CN1CCC(c2cc(-c3ccncc3)c(-c3cccc(F)c3)[nH]2)CC1 | 7.4 |
| CN1CCC(c2cc(-c3ccncc3)c(-c3ccc(S(C)(=O)=O)cc3)[nH]2)CC1 | 42 |
| CN1CCC(c2cc(-c3ccncc3)c(-c3ccoc3)[nH]2)CC1 | 26.3 |
| CC(=O)CN1CCC(c2cc(-c3ccncc3)c(-c3ccc(F)cc3)[nH]2)CC1 | 0.32 |
| NC1(CN2CCC(c3cc(-c4ccncc4)c(-c4ccc(F)cc4)[nH]3)CC2)CC1 | 0.24 |
| CN1CCC(c2cc(-c3ccncc3)c(-c3nccs3)[nH]2)CC1 | 39.7 |
| CN1CCC(c2nc(-c3ccc(F)cc3)c(-c3ccncc3)[nH]2)CC1 | 1.1 |
| OC1(CN2CCC(c3cc(-c4ccncc4)c(-c4ccc(F)cc4)[nH]3)CC2)CC1 | 1.1 |
| CC(N)CN1CCC(c2cc(-c3ccncc3)c(-c3ccc(F)cc3)[nH]2)CC1 (stereo not drawn) | 2 |

More lines, now with the values ahead:

| IC50 [nM] | Structure (SMILES) |
| --- | --- |
| 2.8 | Cc1cc(-c2cc(C3CCN(C)CC3)[nH]c2-c2ccc(F)cc2)ccn1 |
| 0.7 | CN1CCC(c2cc(-c3ccncc3)c(-c3ccc(F)cc3)[nH]2)CC1 |
| 55 | CN1CCC(c2cc(-c3ccncc3)c(-c3ccc(C(F)(F)F)cc3)[nH]2)CC1 |
| 50 | CN1CCC(c2cc(-c3ccncc3)c(-c3ccc(O)cc3)[nH]2)CC1 |
| 1 | CN1CCC(c2cc(-c3ccncc3)c(-c3ccc(Cl)cc3)[nH]2)CC1 |
| 15.6 | CN1CCC(c2cc(-c3ccc(F)cc3)c(-c3ccc(F)cc3)[nH]2)CC1 |
| 0.28 | NCCN1CCC(c2cc(-c3ccncc3)c(-c3ccc(F)cc3)[nH]2)CC1 |

test system: Eimeria acervulina; assay: Anticoccidial activity (percent reduction in oocyst production) against Eimeria acervulina in white leghorn chickens at 100 ppm; format: functional; design: scale not given: the % may be the effect or the level left; procedure, shortened: as §1

| Structure (SMILES) | Activity |
| --- | --- |
| OCCCN1CCC(c2cc(-c3ccncc3)c(-c3ccc(F)cc3)[nH]2)CC1 | >=80% |
| CN1CCC(c2[nH]c(-c3ccc(F)cc3)c(-c3ccncc3)c2Cl)CC1 | <50% |
| Cc1cc(-c2cc(C3CCN(C)CC3)[nH]c2-c2ccc(F)cc2)ccn1 | <50% |
| CN1CCC(c2cc(-c3ccncc3)c(-c3ccc(OC(F)(F)F)cc3)[nH]2)CC1 | <50% |
| CN1CCC(c2cc(-c3ccncc3)c(-c3cccc(F)c3)[nH]2)CC1 | <50% |
| CN1CCC(c2cc(-c3ccncc3)c(-c3ccc(S(C)(=O)=O)cc3)[nH]2)CC1 | <50% |
| CN1CCC(c2cc(-c3ccncc3)c(-c3ccc(F)cc3)[nH]2)CC1 | >=80% |
| CN1CCC(c2cc(-c3ccncc3)c(-c3ccc(C(F)(F)F)cc3)[nH]2)CC1 | <50% |
| CN1CCC(c2cc(-c3ccncc3)c(-c3ccoc3)[nH]2)CC1 | <50% |
| CC(=O)CN1CCC(c2cc(-c3ccncc3)c(-c3ccc(F)cc3)[nH]2)CC1 | <50% |
| CN1CCC(c2cc(-c3ccncc3)c(-c3ccc(O)cc3)[nH]2)CC1 | <50% |
| NC1(CN2CCC(c3cc(-c4ccncc4)c(-c4ccc(F)cc4)[nH]3)CC2)CC1 | <50% |
| CN1CCC(c2cc(-c3ccncc3)c(-c3ccc(Cl)cc3)[nH]2)CC1 | >=80% |
| CN1CCC(c2cc(-c3ccc(F)cc3)c(-c3ccc(F)cc3)[nH]2)CC1 | <50% |
| CN1CCC(c2cc(-c3ccncc3)c(-c3nccs3)[nH]2)CC1 | <50% |
| CN1CCC(c2nc(-c3ccc(F)cc3)c(-c3ccncc3)[nH]2)CC1 | <50% |
| OC1(CN2CCC(c3cc(-c4ccncc4)c(-c4ccc(F)cc4)[nH]3)CC2)CC1 | >=80% |
| CC(N)CN1CCC(c2cc(-c3ccncc3)c(-c3ccc(F)cc3)[nH]2)CC1 (stereo not drawn) | >=80% |
| NCCN1CCC(c2cc(-c3ccncc3)c(-c3ccc(F)cc3)[nH]2)CC1 | <50% |
